The array DNA melting data of Ke et al. (doi:10.1101/2024.01.08.574731)

Columns and labels:
[1] = melting temperature; fluorescence melt of hairpins on a sequencing array, two-state fit, raised by 9.35 °C to match UV melts; conditions: sodium 0.088 M
Method in brief: (§1)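 Library hairpins on a sequenced MiSeq flow cell carried annealed Cy3 and quencher oligos, and their Cy3 fluorescence was imaged in 50 mM Na-HEPES pH 8.0 with 25 mM NaCl, in 2.5 °C steps up to 60 °C. Signals were normalised to Cy3 before quenching and to control constructs. Melting temperature and folding enthalpy were obtained from bootstrapped two-state fits, combined by inverse-variance weighting across four replicates, and the fitted temperatures were then raised by 9.35 °C to match UV melts.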

[2] = folding enthalpy; higher = less favourable; fluorescence melt of hairpins on a sequencing array, two-state fit; conditions: sodium 0.088 M
Method in brief: as §1

Sequence	Tm [1]	folding enthalpy [2]
GATCGGGAATCCGATC ((((((....))))))	64.8 °C	-38.6 kcal/mol
GATCGGGAGCCCGATC ((((((....))))))	55.5 °C	-36.5 kcal/mol
GATCGGGATACCGATC ((((((....))))))	65.7 °C	-45.8 kcal/mol
GATCGGGATCCCGATC ((((((....))))))	59.5 °C	-50.5 kcal/mol
GATCGGGCCCCCGATC ((((((....))))))	59.6 °C	-43.2 kcal/mol
GATCGGGCCCCGATC ((((((...))))))	57.5 °C	-44.1 kcal/mol
GATCGGGCGAAAGCCATC (((..(((....))))))	22.6 °C	-10.2 kcal/mol
GATCGGGCTCCCGATC ((((((....))))))	58.5 °C	-40.6 kcal/mol
GATCGGGGAAACTCGGTC ((.((.(....).)).))	38 °C	-28.3 kcal/mol
GATCGGGGACCCGATC ((((((....))))))	63 °C	-45.9 kcal/mol
GATCGGGGAGCCGATC ((((((....))))))	59.5 °C	-35.1 kcal/mol
GATCGGGGGCCCGATC ((((((....))))))	59.7 °C	-40.1 kcal/mol
GATCGGGGTGCCGATC ((((((....))))))	59.3 °C	-52.3 kcal/mol
GATCGGGTAACCGATC ((((((....))))))	68.1 °C	-36.6 kcal/mol
GATCGGGTAGCCGATC ((((((....))))))	62 °C	-41.9 kcal/mol
GATCGGGTGCCCGATC ((((((....))))))	60.1 °C	-36.7 kcal/mol
GATCGGTAACCCGATC ((((((....))))))	54.3 °C	-32.7 kcal/mol
GATCGGTAACCGATC ((((((...))))))	56.1 °C	-35.5 kcal/mol
GATCGGTAGCCGATC ((((((...))))))	55.4 °C	-42.2 kcal/mol
GATCGGTAGGCCGATC ((((((....))))))	57.9 °C	-40.5 kcal/mol
GATCGGTAGTCCGATC ((((((....))))))	55.6 °C	-44.4 kcal/mol
GATCGGTATCCGATC ((((((...))))))	57.4 °C	-40.8 kcal/mol
GATCGGTCGACCGATC ((((((....))))))	61.4 °C	-49.7 kcal/mol
GATCGGTGACCCGATC ((((((....))))))	55.8 °C	-36.5 kcal/mol

Sequence	Tm [1]	folding enthalpy [2]
GATCGGTGACCGATC ((((((...))))))	55.5 °C	-38.7 kcal/mol
GATCGGTGCCCCGATC ((((((....))))))	57 °C	-29.1 kcal/mol
GATCGGTGTCCGATC ((((((...))))))	58.3 °C	-32 kcal/mol
GATCGGTGTTCCGATC ((((((....))))))	58.6 °C	-41.3 kcal/mol
GATCGGTTCCCCGATC ((((((....))))))	56.8 °C	-40 kcal/mol
GATCGGTTTTCCGATC ((((((....))))))	60.1 °C	-45.1 kcal/mol
GATCGTAAAACGATC ((((((...))))))	54.4 °C	-36.7 kcal/mol
GATCGTAAGTACGATC ((((((....))))))	53.3 °C	-32.9 kcal/mol
GATCGTACCACGATC ((((((...))))))	57.3 °C	-33.7 kcal/mol
GATCGTACCGACGATC ((((((....))))))	53.4 °C	-53.3 kcal/mol
GATCGTACGACGATC ((((((...))))))	54.5 °C	-37.2 kcal/mol
GATCGTACGTACGATC ((((((....))))))	57.9 °C	-36 kcal/mol
GATCGTACTCACGATC ((((((....))))))	53.9 °C	-44.5 kcal/mol
GATCGTACTTACGATC ((((((....))))))	55.3 °C	-39.8 kcal/mol
GATCGTAGAACGATC ((((((...))))))	55.2 °C	-36.6 kcal/mol
GATCGTAGCGACGATC ((((((....))))))	54.9 °C	-38.9 kcal/mol
GATCGTAGCTACGATC ((((((....))))))	59 °C	-43.2 kcal/mol
GATCGTAGGTACGATC ((((((....))))))	55.8 °C	-38.9 kcal/mol
GATCGTAGTGACGATC ((((((....))))))	56.6 °C	-33.7 kcal/mol
GATCGTAGTTACGATC ((((((....))))))	56.8 °C	-30.9 kcal/mol
GATCGTATCCACGATC ((((((....))))))	56.9 °C	-35.3 kcal/mol
GATCGTCAGTACGATC ((((((....))))))	53.7 °C	-42.8 kcal/mol
GATCGTCCAACGATC ((((((...))))))	55.6 °C	-39.4 kcal/mol
GATCGTCCCACGATC ((((((...))))))	57.6 °C	-38.5 kcal/mol

Sequence	Tm [1]	folding enthalpy [2]
GATCGTCCCTACGATC ((((((....))))))	55 °C	-43.9 kcal/mol
GATCGTCGCACGATC ((((((...))))))	58.2 °C	-37.9 kcal/mol
GATCGTCGCGACGATC ((((((....))))))	67.6 °C	-37.5 kcal/mol
GATCGTCGTTACGATC ((((((....))))))	55.6 °C	-36 kcal/mol
GATCGTCTCTACGATC ((((((....))))))	54.5 °C	-38.4 kcal/mol
GATCGTGAAACGATC ((((((...))))))	66.8 °C	-36.8 kcal/mol
GATCGTGAACACGATC ((((((....))))))	63.6 °C	-34.5 kcal/mol
GATCGTGACGACGATC ((((((....))))))	56.8 °C	-39.2 kcal/mol
GATCGTGATGACGATC ((((((....))))))	54.4 °C	-37.8 kcal/mol
GATCGTGCCGACGATC ((((((....))))))	56.4 °C	-49.2 kcal/mol
GATCGTGCGAACGATC ((((((....))))))	64.1 °C	-32.9 kcal/mol
GATCGTGCGTACGATC ((((((....))))))	55 °C	-39.5 kcal/mol
GATCGTGCTTACGATC ((((((....))))))	56.4 °C	-38.4 kcal/mol
GATCGTGGAAACATGATC ((((.((....)).))))	47.5 °C	-43.8 kcal/mol
GATCGTGTAGACGATC ((((((....))))))	59.6 °C	-39.8 kcal/mol
GATCGTGTGTACGATC ((((((....))))))	54.7 °C	-40.9 kcal/mol
GATCGTTAAGACGATC ((((((....))))))	55.4 °C	-43.2 kcal/mol
GATCGTTACTACGATC ((((((....))))))	55.1 °C	-42.8 kcal/mol
GATCGTTCGGACGATC ((((((....))))))	56.9 °C	-37.8 kcal/mol
GATCGTTCGTACGATC ((((((....))))))	55.5 °C	-44.1 kcal/mol
GATCGTTCTACGATC ((((((...))))))	59.6 °C	-35.3 kcal/mol
GATCGTTGAACGATC ((((((...))))))	53.6 °C	-32.2 kcal/mol
GATCGTTGCAACGATC ((((((....))))))	59.2 °C	-59.5 kcal/mol
GATCGTTGCCACGATC ((((((....))))))	54.5 °C	-39.9 kcal/mol

Sequence	Tm [1]	folding enthalpy [2]
GATCGTTGGGACGATC ((((((....))))))	59 °C	-36.7 kcal/mol
GATCGTTGTACGATC ((((((...))))))	61.1 °C	-38.8 kcal/mol
GATCGTTTAGACGATC ((((((....))))))	55.6 °C	-38.2 kcal/mol
GATCGTTTGACGATC ((((((...))))))	55.5 °C	-24.6 kcal/mol
GATCGTTTGGACGATC ((((((....))))))	56.3 °C	-44.5 kcal/mol
GATCGTTTTAACGATC ((((((....))))))	60.8 °C	-42.2 kcal/mol
GATCTAAAATTAGATC ((((((....))))))	35.7 °C	-29.9 kcal/mol
GATCTAAAGCTAGATC ((((((....))))))	35.4 °C	-18.3 kcal/mol
GATCTAAATATAGATC ((((((....))))))	35.7 °C	-25.9 kcal/mol
GATCTAAATTTAGATC ((((((....))))))	44.3 °C	-32.3 kcal/mol
GATCTAACGGTAGATC ((((((....))))))	40.5 °C	-38.4 kcal/mol
GATCTAACTATAGATC ((((((....))))))	37.5 °C	-29.3 kcal/mol
GATCTAACTTAGATC ((((((...))))))	37.3 °C	-29.3 kcal/mol
GATCTAAGAGTAGATC ((((((....))))))	37.1 °C	-14.9 kcal/mol
GATCTAAGGGTAGATC ((((((....))))))	35.3 °C	-25.1 kcal/mol
GATCTAATAATAGATC ((((((....))))))	35.5 °C	-22 kcal/mol
GATCTAATAGTAGATC ((((((....))))))	33.7 °C	-29.4 kcal/mol
GATCTAATATTAGATC ((((((....))))))	43.2 °C	-40.3 kcal/mol
GATCTAATGATAGATC ((((((....))))))	36.2 °C	-20.4 kcal/mol
GATCTAATGCTAGATC ((((((....))))))	36.5 °C	-29.5 kcal/mol
GATCTAATTGTAGATC ((((((....))))))	38.8 °C	-33 kcal/mol
GATCTACAATAGATC ((((((...))))))	36.7 °C	-18.8 kcal/mol
GATCTACAGATAGATC ((((((....))))))	37.3 °C	-26.6 kcal/mol
GATCTACCATTAGATC ((((((....))))))	37.9 °C	-33.2 kcal/mol
